Results published in PubChem BioAssay AID504365 (Broad Institute, 2011).
The source made the active and inactive calls.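 The calls were made as follows: active = fitted curve reaches 10% of the positive control caspase activation at or below the top valid tested dose; inactive = signal shifts the opposite way, plus the rest.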

Test system: not listed separately
Test: apoptosis induction in A1-reliant human Mel501 line – Mel501 cells, luminescence, dry powder, set 2, orthogonal assay for A1 inhibitor project, dose response (AID 504365)
Details: Mel501 cells, caspase-3/7 Glo luminescence, 6 h; at 16 µM (top of the series)
In short: (§1)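 System: Mel501 cells; amount: 2500 cells/well; times: 6 h compound (37 °C, 5% CO2), then 1 h Caspase-Glo; signal: luminescence from diluted Caspase-Glo 3/7 DEVD-luciferin reagent; read-out basis: caspase-3/7 activation, shown by rising luminescence signal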

Row | SMILES | caspase activation
1 | CC1(C)CCC(c2ccc(Cl)cc2)=C(CN2CCN(c3ccc(C(=O)NS(=O)(=O)c4ccc(N[C@H](CCN5CCOCC5)CSc5ccccc5)c(S(=O)(=O)C(F)(F)F)c4)cc3)CC2)C1 | 0.95% (inactive)

Same assay, conditions: Mel501 cells, caspase-3/7 Glo luminescence, 6 h; at 35 µM (top of the series)

Row | SMILES | caspase activation
2 | COc1ccc(CCNc2nc(N3CCOCC3)nc(N3CCOCC3)n2)cc1OC | 0.627% (inactive)
3 | CCn1c(=O)c([N+](=O)[O-])c(Cl)c2ccccc21 | 2.55% (inactive)
4 | Cn1c(=O)c([N+](=O)[O-])c(Sc2ccccn2)c2ccccc21 | -1.77% (inactive)
5 | COc1ccc(CCNc2nc(N3CCCC3)nc(N3CCCC3)n2)cc1OC | 0.012% (inactive)
6 | CCn1c(=O)c(Sc2ccc(C)cc2)c(Sc2ccc(C)cc2)c2ccccc21 | -1.83% (inactive)
7 | COCCn1c(=O)c(Sc2ccc(C)cc2)c(Sc2ccc(C)cc2)c2ccccc21 | -1.29% (inactive)
8 | Cn1c(=O)c([N+](=O)[O-])c(S(C)(=O)=O)c2ccccc21 | -1.8% (inactive)
9 | C/C(=N\Nc1nc(N2CCCCC2)nc(N2CCCCC2)n1)c1ccc(F)cc1 | -1.18% (inactive)
10 | Cc1ccc(Sc2c(Sc3ccc(C)cc3)c3ccccc3n(C)c2=O)cc1 | -1.69% (inactive)
11 | O=c1[nH]c2ccccc2c(O)c1[N+](=O)[O-] | -2.05% (inactive)
12 | Cn1c(=O)c(Sc2ccccn2)c(Sc2ccccn2)c2ccccc21 | -2.24% (inactive)
13 | COCCn1c(=O)c([N+](=O)[O-])c(Cl)c2ccccc21 | 6.5% (inactive)
14 | Cc1ccc(Sc2c([N+](=O)[O-])c(=O)n(C)c3ccccc23)cc1 | -1.78% (inactive)
15 | Cc1ccc(Sc2c([N+](=O)[O-])c(=O)n(Cc3ccccc3)c3ccccc23)cc1 | -2.41% (inactive)
16 | CCn1c(=O)c([N+](=O)[O-])c(Sc2ccc(C)cc2)c2ccccc21 | -0.736% (inactive)
17 | COc1ccc(N2CCN(c3nc(NCCc4ccc(OC)c(OC)c4)nc(N4CCOCC4)n3)CC2)cc1 | -1.94% (inactive)
18 | O=C(COc1ccc(Cl)cc1Cl)NNc1nc(N2CCOCC2)nc(N2CCOCC2)n1 | -1.89% (inactive)
19 | COc1c([N+](=O)[O-])c(=O)n(C)c2ccccc12 | -0.501% (inactive)
20 | Cc1ccc(S(=O)(=O)c2c([N+](=O)[O-])c(=O)n(C)c3ccccc23)cc1 | -0.501% (inactive)
21 | Cc1ccc(Sc2c(Sc3ccc(C)cc3)c3ccccc3n(Cc3ccccc3)c2=O)cc1 | -1.23% (inactive)
22 | COCCn1c(=O)c([N+](=O)[O-])c(Sc2ccc(C)cc2)c2ccccc21 | -1.69% (inactive)
23 | COc1nc2ccccc2c(Sc2ccc(C)cc2)c1[N+](=O)[O-] | -2.73% (inactive)
24 | COc1nc2ccccc2c(Cl)c1[N+](=O)[O-] | -1.96% (inactive)

Test system: Mel501 cells, caspase-3/7 Glo luminescence, 6 h
Test: as above
Details: not given
In short: as §1

Row | SMILES | AC10
25 | O=c1[nH]c2ccccc2c(Cl)c1[N+](=O)[O-] | > 35 µM (inactive)
26 | Cn1c(=O)c([N+](=O)[O-])c(Cl)c2ccccc21 | > 35 µM (inactive)
27 | O=c1c([N+](=O)[O-])c(Cl)c2ccccc2n1Cc1ccccc1 | 30.2 µM
